Screening data: PubChem, Columbia University Molecular Screening Center
Many of the other results were omitted from the sample, so hits are more common in it than they were.
Insulin prom act: activators of insulin promoter-driven GFP, primary screen, imaging, TRM-6 cells, eGFP reporter, cell count; plate-scaled: unstimulated 0, stimulated control 100; activation, % at 2 µM; 130,000 tested, 0.81% active; AID 1296, 2008;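 active = activation at 2 µM above a set limit, confirmed on inspection of the cell images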;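 also: share of cells whose green reporter signal exceeds an intensity cutoff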
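Test system: human fetal islet-derived TRM-6 cells with tamoxifen-inducible insulin promoter–eGFP reporter; schedule: overnight tamoxifen, then two-day compound incubation at 37 °C; measured by: high-content imaging of fixed cells with Hoechst nuclear stain; evaluation: percent cells above green-intensity threshold, converted to percent activation versus plate controls; control set: stimulated and unstimulated wells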
An asterisk follows results filed as active.

SMILES | Insulin prom act
C=C(C)CSc1nnc(-c2cc(OC)c(OC)c(OC)c2)n1N | -3
CCc1ccc(NC(=O)N(CCN2CCOCC2)Cc2ccc3c(c2)CCCN3CC)cc1 | -8
COc1ccc(NC(=O)C(NC(=O)CC2NC(=O)NC2=O)c2ccccc2)cc1 (stereo not drawn) | 0
CC[n+]1c(/C=C/C=C/N(C(C)=O)c2ccccc2)sc2ccccc21 | 203*
Cc1ccc(NC(=O)CCn2nc([N+](=O)[O-])cc2C)nc1 | 0
CCCCCCc1ccc(OCC(=O)OC)cc1OCC(=O)OC | -3
CC(=O)Nc1ccc(-n2cnnn2)cc1 | 512*
Cc1ccsc1C(=O)Nc1cccc(S(=O)(=O)N(C)C)c1 | 431*
CCOc1ccc(NC(=O)c2sc(N3CCOCC3)nc2-c2ccccc2)cc1 | -6
C/C=C/C=[N+](\[O-])C(C)/C(=N/O)c1ccc(F)cc1 (stereo not drawn) | 8
COc1cccc(-c2csc3nc[nH]c(=O)c23)c1 | -89
O=C(CSc1nc2ccsc2c(=O)n1Cc1ccc(C(=O)O)cc1)NCC1CCCO1 (stereo not drawn) | 6
CC(C)CC(=O)NC(=S)Nc1ccc(S(=O)(=O)N2CCN(C)CC2)cc1 | 8
O=C(Nc1cccc(C(=O)N2CCOCC2)c1)c1cncc(Br)c1 | 318
COc1ccccc1N1CCN(C(CNC(=O)c2ccc3c(c2)OCO3)c2cccnc2)CC1 (stereo not drawn) | 0
c1ccc(-c2nnc(OCCN3CCOCC3)c3ccccc23)cc1 | 3
O=C1CN(c2ccccc2F)C(=O)CN1c1ccccc1F | 412*
COc1cc(OC)c(CN2CCC(CO)(CCOc3ccccc3)CC2)c(OC)c1 | 4
Cc1ccc(C(=O)Nc2ccc3nc(C)sc3c2)s1 | 562*
Cn1c(SCC(=O)NCc2ccco2)nnc1-c1ccc(S(=O)(=O)N2CCOCC2)cc1 | -6
CCOc1cccc(C(=O)N2CCCCC2c2cccnc2)c1 (stereo not drawn) | 164*
CCOC(=O)C(C)Sc1ncnc2c1nnn2-c1ccc(F)cc1 (stereo not drawn) | -9
O=C(/C=C/c1ccc(Cl)cc1)N1CCN(c2ncccn2)CC1 | 4
Cn1c(=N)n(CC(=O)O)c2ccccc21 | 0
O=C(Nc1cccc(-c2cnc3ccccc3n2)c1)c1cccc(NC(=O)c2ccco2)c1 | 7
SMILES | Insulin prom act
COc1ccc(CNC(=O)C(c2ccco2)N(Cc2cccs2)C(=O)Cc2cccs2)cc1 (stereo not drawn) | 80*
Cc1ccc(NS(=O)(=O)c2ccc(CCC(=O)N3CCOCC3)cc2)cc1 | 188
COc1ccc(NC(=O)Cn2nnc(C(N)=O)c2N)c(OC)c1 | -8
Cc1ccc(S(=O)(=O)NC(=O)NCc2ccccn2)cc1 | -6
Cc1ccccc1CC1(CO)CCCN(C(=O)c2ccc3ncccc3c2)C1 (stereo not drawn) | 228*
Cc1ccc(-c2nc(CN3CCCCC3)cc(CN3CCCCC3)c2O)cc1 | 7
COC(=O)NCc1ccc(S(=O)(=O)N2CCOCC2)cc1 | 8
CN(C)C(=O)COc1ccc2cc(-c3ccccc3)c(=O)oc2c1 | -27
Cc1cccc(C(=O)n2cnnc2N)c1 | -6
O=C(COc1ccc(S(=O)(=O)N2CCCC2)cc1Cl)NCc1ccc2c(c1)OCO2 | -5
Cc1cc(Br)cc(C)c1NC(=S)NC(=O)CC(C)C | -4
CCOC(=O)/C(C#N)=C1/C=CN(C)C=N1 | 0
Cc1ccc(-c2cc(C(=O)N/N=C/c3c(C)nn(C)c3C)c3ccccc3n2)cc1C | 5
O=C(Nc1ccccc1)Nc1cccc(Cl)c1Cl | -8
O=C(COC(=O)C1CC(O)CN1S(=O)(=O)c1ccc(Cl)cc1)c1cccc(Cl)c1 (stereo not drawn) | -7
OC1CCCN(CC(O)c2ccccc2)C1 (stereo not drawn) | 0
COc1ccc(OC)c(NC(=O)CN2CCC(C(=O)c3ccc(C)cc3)CC2)c1 | -83
CCN(CC)S(=O)(=O)c1ccc(N2CCCC2)c(NS(=O)(=O)c2ccc(F)cc2)c1 | 3
CC(=O)c1sc(NC(=O)COc2ccc(Cl)cc2Cl)nc1C | 290*
O=C1NN(c2ccccc2)C(=O)/C1=C/c1ccc(Sc2cccc3ccccc23)o1 | -7
Cc1onc(-c2ccccc2Cl)c1C(=O)Nc1cccc2nsnc12 | -77
Cc1cccnc1N(C(=O)Nc1cccc(Cl)c1)C1=NCC(C)(C)S1 | -7
CC1=C(C(=O)OC(C)(C)C)C(c2ccco2)C(C#N)=C(N)O1 (stereo not drawn) | 8
CCOc1ccc(NC(=O)CSc2nc(-c3cccs3)cc(C(F)(F)F)n2)c([N+](=O)[O-])c1 | 7
Cc1ccc(Nc2nc(NCC3CCCO3)nc(N)c2[N+](=O)[O-])cc1C (stereo not drawn) | 5
SMILES | Insulin prom act
CC(CN1CCCCC1)OC(=O)c1cc2ccccc2o1 (stereo not drawn) | 0
CCN(CC)S(=O)(=O)c1cccc(C(=O)NC(Cc2c[nH]c3ccccc23)c2nnc3n2CCCCC3)c1 (stereo not drawn) | 3
COc1ccc(C2(C(=O)N3CCOCC3)CCOCC2)cc1OC | -9
CC(=O)c1ccc(N2CCN(S(=O)(=O)c3cccc(S(=O)(=O)N4CCOCC4)c3)CC2)cc1 | -4
FCCCOc1ccc(CN2CCN(c3ccccc3F)CC2)cc1 | -3
N#Cc1nn(-c2ccccc2)nc1N1CCCCC1 | -4
CCN1CCS/C1=C/C=C/C1=[N+](CC)CCS1 | 233*
COc1ccccc1NC(=O)c1ccc(NC(=O)COC(=O)CC(NC(=O)c2ccccc2Cl)c2ccccc2)cc1 (stereo not drawn) | -3
O=C(Nn1cnnc1)c1cc2c(s1)CCCCC2 | -77
Cc1cc(NCCN2CCCCC2)n2c(nc3ccccc32)c1C#N | 5
COc1nc(N)c(S(=O)(=O)c2ccc(C)cc2)cc1C#N | 197*
CS(=O)(=O)N(CC(=O)N1CCCCCC1)Cc1ccc(Cl)cc1 | -7
Cc1cccc(NC(=S)N(Cc2cccs2)Cc2cc3cc(C)ccc3[nH]c2=O)c1 | -8
Cn1c(=O)c(NC2CCCCC2)c2c3c(cccc31)C(=O)c1ccccc1-2 | 567*
